For three compounds, inhibition results are on record in ChEMBL document CHEMBL3124901, “Inhibitory effect of a callophycin A derivative on iNOS expression via inhibition of Akt in lipopolysaccharide-stimulated RAW 264.7 cells” (2014).

Molecules are shown by their SMILES. Calls of active or inactive are those of the source. The calls are words filed in the database; no cut-off is given here.

Assay [1] deals with RAW264.7. Put plainly: Antiinflammatory activity in LPS-stimulated mouse RAW264.7 cells assessed as inhibition of iNOS protein expression at 50 uM preincubated for 15 mins followed by LPS challenge measured after 20 hrs by Western blot analysis. Format: functional, cell-based.
The subject of assay [2] is RAW264.7. The experiment in a line: Inhibition of PI3K/AKT in mouse RAW264.7 cells assessed as inhibition of LPS-induced iNOS protein expression at 25 uM after 20 hrs by Western blot analysis. Format: cell-based. The gist of the method: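 Pretreatment with 25 μM or LY294002 (25 μM), then LPS for 20 h; iNOS protein by Western blot.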

Turning to `O=C(O)[C@@H]1Cc2c([nH]c3ccccc23)CN1Cc1ccc(O)cc1`, in the assay on RAW264.7 [1], the inhibition result was “inactive”. Take `O=c1cc(N2CCOCC2)oc2c(-c3ccccc3)cccc12`: the inhibition entry in the assay with RAW264.7 [2] was “Active”.

For `O=C(O)[C@H]1Cc2c([nH]c3ccccc23)CN1Cc1ccc(O)cc1`, the inhibition entry in the assay with RAW264.7 [1] was “inactive”.
